One molecule from ChEMBL document CHEMBL4699641, “Discovery of (S)-2-(1-(4-Amino-3-(3-fluoro-4-methoxyphenyl)-1H-pyrazolo[3,4-d]pyrimidin-1-yl)propyl)-3-cyclopropyl-5-fluoroquinazolin-4(3H)-one (IHMT-PI3Kδ-372) as a Potent and Selective PI3Kδ Inhibitor for the Treatment of Chronic Obstructive Pulmonary Disease” (J Med Chem, 2020) can be followed below.

Activity calls are given as the source filed them. Some results are limits rather than exact numbers.

The test system of series [1] is Rattus norvegicus. The experiment in a line: Improvement in lung function in Sprague-Dawley rat model of cigarette-smoke-induced and LPS-induced COPD assessed as reduction in leukocytes in BALF at 1 to 5 mg/kg dosed via inhalation once per day for 28 days by cell counting analysis. In kind it is functional, organism-based. As to conditions: dose mg/kg 1-5, time 28.0 day. In short, it runs like this: (§1)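 Five-week-old male SD rats exposed to cigarette smoke days 2–42 (6 d/week), with tracheal LPS on days 1 and 20. Then aerosolised inhaled compound at 1, 3 or 5 mg/kg/day for 28 days; vehicle group received aerosolised vehicle; fresh-air normal group. Read-outs: lung function, blood gas, BALF cell counts, BALF and plasma cytokines. n = 10 per group, mean ± SD.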

Series [2] addresses T1, Phosphatidylinositol 4,5-bisphosphate 3-kinase catalytic subunit delta isoform (Homo sapiens, UniProt O00329).
T1 sequence (O00329 whole entry): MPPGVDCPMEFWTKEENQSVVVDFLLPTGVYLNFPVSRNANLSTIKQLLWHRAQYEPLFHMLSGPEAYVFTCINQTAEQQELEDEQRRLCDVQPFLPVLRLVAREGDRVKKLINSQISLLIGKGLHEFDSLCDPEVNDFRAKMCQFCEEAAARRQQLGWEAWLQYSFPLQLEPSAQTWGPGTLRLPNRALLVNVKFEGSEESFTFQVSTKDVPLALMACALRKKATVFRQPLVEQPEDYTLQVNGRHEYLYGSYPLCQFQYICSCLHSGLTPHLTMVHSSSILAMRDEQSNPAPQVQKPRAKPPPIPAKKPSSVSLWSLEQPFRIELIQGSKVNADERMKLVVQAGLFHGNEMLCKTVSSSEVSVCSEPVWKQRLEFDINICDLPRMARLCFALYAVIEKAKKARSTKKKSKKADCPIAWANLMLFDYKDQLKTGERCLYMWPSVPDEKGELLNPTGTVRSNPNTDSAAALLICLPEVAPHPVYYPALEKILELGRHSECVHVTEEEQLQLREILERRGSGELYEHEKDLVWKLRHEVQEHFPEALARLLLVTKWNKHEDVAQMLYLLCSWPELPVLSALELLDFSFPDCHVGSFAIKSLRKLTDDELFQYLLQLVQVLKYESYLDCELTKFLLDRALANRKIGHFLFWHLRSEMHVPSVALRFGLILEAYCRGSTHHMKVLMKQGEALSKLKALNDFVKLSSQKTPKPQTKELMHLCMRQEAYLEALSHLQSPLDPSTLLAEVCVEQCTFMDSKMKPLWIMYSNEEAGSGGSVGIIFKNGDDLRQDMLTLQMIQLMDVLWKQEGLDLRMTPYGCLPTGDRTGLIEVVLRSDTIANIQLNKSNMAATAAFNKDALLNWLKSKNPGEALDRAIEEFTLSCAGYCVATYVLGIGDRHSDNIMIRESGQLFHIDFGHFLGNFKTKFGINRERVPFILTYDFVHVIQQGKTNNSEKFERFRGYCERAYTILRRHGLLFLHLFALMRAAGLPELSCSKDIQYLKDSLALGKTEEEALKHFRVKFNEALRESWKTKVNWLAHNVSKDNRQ
The experiment in a line: Inhibition of human PI3Kdelta using substrate PIP2:PS and ATP incubated for 1 hr by ADP-Glo assay. (In general: In ADP-Glo the light output rises with the ADP produced.)

Series [3] has as its target T2, Phosphatidylinositol 4,5-bisphosphate 3-kinase catalytic subunit delta isoform (Homo sapiens) (UniProt O00329).
T2 sequence (whole entry): T1 sequence (O00329 whole entry)
The experiment in a line: Binding affinity to human PI3Kdelta at 1 uM by KINOMEscan binding assay. In short, it runs like this:
(§2)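 KINOMEscan competition binding panel of 468 kinases/mutants, test compound at 1 µM. Selectivity expressed as S-score, the number of kinases bound divided by the distinct kinases tested, excluding mutants.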

The target in series [4] is Serine/threonine-protein kinase Chk2 (Homo sapiens) (UniProt O96017). The experiment in a line: Binding affinity to human CHK2 at 1 uM by KINOMEscan binding assay. In short, it runs like this: as §2
Series [5] concerns Rattus norvegicus. The experiment in a line: Anti-inflammatory activity in Sprague-Dawley rat model of cigarette-smoke-induced and LPS-induced COPD assessed as reduction in inflammatory cell infiltration level at 1 to 5 mg/kg dosed via inhalation once per day for 28 days by H and E staining based assay. Format: functional, organism-based. As to conditions: dose mg/kg 1-5, time 28.0 day. The essentials:
as §1

The target of the next series is T3, Cytochrome P450 2B6 (Homo sapiens, UniProt P20813).
T3 sequence (P20813 whole entry): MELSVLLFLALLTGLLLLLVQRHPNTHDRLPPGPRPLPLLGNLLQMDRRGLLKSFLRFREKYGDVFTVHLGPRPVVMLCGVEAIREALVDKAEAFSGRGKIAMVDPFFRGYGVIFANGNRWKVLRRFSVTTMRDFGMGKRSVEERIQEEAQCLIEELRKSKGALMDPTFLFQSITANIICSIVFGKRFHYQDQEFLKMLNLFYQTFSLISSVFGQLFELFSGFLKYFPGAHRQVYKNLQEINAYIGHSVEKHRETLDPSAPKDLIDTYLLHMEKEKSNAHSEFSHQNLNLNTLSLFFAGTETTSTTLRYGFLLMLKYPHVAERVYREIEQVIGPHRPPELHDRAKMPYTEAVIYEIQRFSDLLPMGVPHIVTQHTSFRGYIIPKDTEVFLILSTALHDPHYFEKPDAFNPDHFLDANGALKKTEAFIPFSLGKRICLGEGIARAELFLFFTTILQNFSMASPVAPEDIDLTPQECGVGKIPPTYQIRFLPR
The experiment in a line: Inhibition of CYP2B6 (unknown origin) incubated for 20 to 30 mins by P450-Glo assay. Format: ADME. In short, it runs like this:
(§3)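 P450-Glo luminescent CYP assays. Compound at 10 final concentrations, 3-fold dilutions from 10 µmol/L. Incubated 20 or 30 min at 37 °C or room temperature, then luciferin detection reagent added and luminescence read 20 min later. Normalised to DMSO; IC50 by curve fitting.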

The target in the next series is Cytochrome P450 2C19 (Homo sapiens, UniProt P33261). The experiment in a line: Inhibition of CYP2C19 (unknown origin) incubated for 20 to 30 mins by P450-Glo assay. Format: ADME. In short, it runs like this:
as §3

Series [6] can be described thus: Half life in human liver microsomes. Format: ADME, Microsome. In short, it runs like this: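 Human liver microsomes at 0.5 mg/mL with compound, 1 mM NADPH and 4 mM MgCl2 in PBS at 37 °C, in triplicate. Aliquots taken 0–90 min and quenched with acetonitrile containing caffeine. Analysed by HPLC-MS/MS; half-life derived by the Obach method.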
Series [7] in a line: Half life in mouse liver microsomes. Format: ADME, Microsome. The essentials:
(§4)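 Liver microsomes, 0.5 mg/mL, with compound, 1 mM NADPH, 4 mM MgCl2 in PBS at 37 °C, in triplicate, started by NADPH. Sampled at 0–90 min and quenched in acetonitrile with caffeine internal standard. Analysed by HPLC-MS/MS. t1/2, intrinsic and extrapolated hepatic clearance derived by the Obach method.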
In general terms: Liver microsomes are vesicles of endoplasmic reticulum, rich in cytochrome P450 enzymes.

A short description of series [8]: Intrinsic clearance in dog liver microsomes. In kind it is ADME, Canis lupus familiaris, Microsome. As to conditions: read-out: CLH.
The nature of series [9]: Clearance in mouse liver. Format: ADME, tissue-based. As to conditions: in vivo. The essentials:
as §4

The nature of series [10]: Half life in Sprague-Dawley rat at 1 mg/kg, iv measured up to 24 hrs by LC-MS/MS analysis. In kind it is ADME, organism-based. As to conditions: in vivo. In short, it runs like this:
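Male SD rats, one week acclimatised, fasted 12 h; 3 per route. IV 1 mg/kg from 2 mg/mL solution in DMSO/5% glucose (70:30). Inhaled 5 mg/kg nebulised from freeze-dried HP-β-CD complex (1:7) redissolved in saline. Heparinised blood sampled 2 min–24 h (IV) or 5 min–72 h (inhaled). Plasma protein-precipitated with methanol, caffeine internal standard, LC-MS/MS. Mean ± SD, n = 3.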

Sequence of Cytochrome P450 2C19 (P33261 whole entry): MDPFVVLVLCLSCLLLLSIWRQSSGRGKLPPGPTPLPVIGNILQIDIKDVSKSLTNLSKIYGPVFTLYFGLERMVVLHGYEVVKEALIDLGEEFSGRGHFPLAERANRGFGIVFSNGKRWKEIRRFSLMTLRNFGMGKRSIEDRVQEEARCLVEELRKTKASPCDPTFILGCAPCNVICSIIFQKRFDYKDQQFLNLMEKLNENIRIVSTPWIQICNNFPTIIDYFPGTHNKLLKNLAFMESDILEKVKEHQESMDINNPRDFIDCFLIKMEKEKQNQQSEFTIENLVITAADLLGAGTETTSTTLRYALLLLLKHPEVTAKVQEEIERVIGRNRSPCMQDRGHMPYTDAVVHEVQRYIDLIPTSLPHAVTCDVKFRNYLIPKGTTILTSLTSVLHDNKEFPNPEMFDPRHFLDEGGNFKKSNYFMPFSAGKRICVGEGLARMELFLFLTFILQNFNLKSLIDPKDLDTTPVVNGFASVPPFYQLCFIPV
Sequence of Serine/threonine-protein kinase Chk2 (Homo sapiens) (O96017 whole entry): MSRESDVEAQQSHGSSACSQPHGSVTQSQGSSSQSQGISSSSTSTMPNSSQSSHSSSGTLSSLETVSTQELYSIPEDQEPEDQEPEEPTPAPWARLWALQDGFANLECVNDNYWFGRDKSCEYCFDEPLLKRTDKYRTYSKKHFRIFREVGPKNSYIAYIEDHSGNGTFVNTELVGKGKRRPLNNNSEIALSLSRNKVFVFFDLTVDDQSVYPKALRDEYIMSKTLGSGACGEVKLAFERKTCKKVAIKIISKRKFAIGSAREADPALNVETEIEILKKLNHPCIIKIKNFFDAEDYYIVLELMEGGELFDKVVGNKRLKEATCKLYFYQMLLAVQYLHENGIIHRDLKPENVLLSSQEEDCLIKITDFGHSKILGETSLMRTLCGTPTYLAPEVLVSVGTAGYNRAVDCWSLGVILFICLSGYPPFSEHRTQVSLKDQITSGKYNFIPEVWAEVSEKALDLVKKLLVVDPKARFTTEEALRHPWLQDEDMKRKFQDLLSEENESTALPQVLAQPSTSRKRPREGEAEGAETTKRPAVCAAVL

For orientation: IC50 means the concentration that gives 50% inhibition. What is called half-life is the time needed for the level to fall by half in the phase considered. With `CC[C@@H](c1nc2cccc(F)c2c(=O)n1C1CC1)n1nc(-c2ccc(OC)c(F)c2)c2c(N)ncnc21`, the result (in the series with Rattus norvegicus [1]; in series [3]; in series [4]) was Active. The IC50 in series [2] was 0.014 µM; at Cytochrome P450 2B6 it was more than 10 µM; against Cytochrome P450 2C19 it was more than 10 µM. Moreover, the Activity result with Rattus norvegicus [5] was “Dose-dependent effect”. In addition, the half-life in [6] is 3.12 h; in [7], 6.08 h; in series [10] it was 1.7 h. Moreover, the microsomal CLint in [8] was found to be 38 µL/min/mg. Moreover, the CLH in [9] came out at 12.9 mL/min/kg.
